Laboratory results taken from ChEMBL document CHEMBL1909630, “Azaxanthene based selective glucocorticoid receptor modulators: design, synthesis, and pharmacological evaluation of (S)-4-(5-(1-((1,3,4-thiadiazol-2-yl)amino)-2-methyl-1-oxopropan-2-yl)-5H-chromeno[2,3-b]pyridin-2-yl)-2-fluoro-N,N-dimethylbenzamide (BMS-776532) and its methylene homologue …” (J Med Chem, 2011).
Activity calls are given as the source filed them. The rule behind the calls is not given here.

Legend:
Rattus norvegicus [1] = assay: Antiinflammatory activity in Freund's complete adjuvant-induced Lewis rat arthritis model assessed as reduction in paw swelling at 25 mg/kg/day, po qd for 21 days; format: functional, organism-based
Procedure, shortened: (§1)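 Male Lewis rats were inoculated with Mycobacterium butyricum in incomplete Freund's adjuvant. Oral dosing was daily and preventative, running from day 0 to day 21. Onset and progression of arthritis were followed, and ED50 was estimated from the dose response.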

[2] = Drug level in plasma of Sprague-Dawley rat at 30 mg/kg, po measured after 6 hrs; format: ADME, organism-based; parameters: dose 30 mg/kg, route oral; settings: read-out: Drug uptake
Procedure, shortened: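 Plasma exposure was measured in Sprague-Dawley rats 6 h after a single oral dose of 30 mg/kg given in the carrageenan paw edema study.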

[3] = Cmax in Sprague-Dawley rat at 50 mg/kg, po; format: ADME, organism-based; parameters: dose 50 mg/kg, route oral; settings: in vivo
Procedure, shortened: (§2)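 Male Sprague-Dawley rats received a single intravenous (1 mg/kg) or oral (10 or 50 mg/kg) dose. Plasma pharmacokinetic parameters were derived from these profiles.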

Androgen receptor = molecular target: T1, Androgen receptor (Homo sapiens, UniProt P10275); assay: Displacement of fluorescently labeled ligand from androgen receptor by fluorescence polarization assay
T1 sequence (P10275 whole entry): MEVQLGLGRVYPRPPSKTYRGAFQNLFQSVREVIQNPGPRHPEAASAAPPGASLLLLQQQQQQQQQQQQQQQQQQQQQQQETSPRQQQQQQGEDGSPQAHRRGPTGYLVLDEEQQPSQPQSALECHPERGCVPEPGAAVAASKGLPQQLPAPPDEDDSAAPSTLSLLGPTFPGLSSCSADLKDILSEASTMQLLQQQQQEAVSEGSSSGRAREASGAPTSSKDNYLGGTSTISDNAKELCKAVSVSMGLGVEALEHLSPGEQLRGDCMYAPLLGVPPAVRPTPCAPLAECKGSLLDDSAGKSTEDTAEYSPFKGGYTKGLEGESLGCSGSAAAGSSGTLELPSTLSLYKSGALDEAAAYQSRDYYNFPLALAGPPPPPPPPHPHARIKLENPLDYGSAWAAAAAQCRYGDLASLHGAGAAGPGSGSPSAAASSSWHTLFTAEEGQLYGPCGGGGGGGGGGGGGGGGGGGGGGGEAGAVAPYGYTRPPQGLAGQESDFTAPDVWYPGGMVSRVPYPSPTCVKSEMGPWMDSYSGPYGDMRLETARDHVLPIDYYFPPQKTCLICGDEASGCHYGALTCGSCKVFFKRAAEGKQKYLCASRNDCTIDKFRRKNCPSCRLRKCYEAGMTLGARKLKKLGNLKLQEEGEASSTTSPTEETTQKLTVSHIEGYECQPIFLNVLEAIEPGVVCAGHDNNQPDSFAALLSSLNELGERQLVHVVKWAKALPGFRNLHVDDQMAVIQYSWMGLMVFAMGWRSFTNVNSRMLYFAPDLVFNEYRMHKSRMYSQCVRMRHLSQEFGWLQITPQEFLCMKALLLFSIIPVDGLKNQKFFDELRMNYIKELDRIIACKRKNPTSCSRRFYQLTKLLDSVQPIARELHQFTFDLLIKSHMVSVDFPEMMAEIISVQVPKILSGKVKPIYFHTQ
Procedure, shortened: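 Binding was measured by fluorescence polarization competition between compound and a fluorescent ligand for full-length receptor or ligand-binding domain. Values are means of at least two experiments.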

[4] = AUC in Sprague-Dawley rat at 10 mg/kg, po; format: ADME, organism-based; parameters: dose 10 mg/kg, route oral; settings: plasma; procedure, shortened: as §2
[5] = Membrane permeability by PAMPA; format: ADME
Rattus norvegicus [6] = assay: Antiinflammatory activity in Sprague-Dawley rat assessed as carrageenan-induced paw edema at 30 mg/kg, po administered as a single dose 2 hrs before carrageenan challenge measured 4 hrs post carrageenan challenge by plethysmometry relative to control
Blood [7] = assay: Antiinflammatory activity in Sprague-Dawley rat whole blood assessed as inhibition of LPS-induced TNFalpha production
[8] = Cmax in Sprague-Dawley rat at 10 mg/kg, po; format: ADME, organism-based; parameters: dose 10 mg/kg, route oral; settings: in vivo; procedure, shortened: as §2
Blood [9] = assay: Antiinflammatory activity in human whole blood assessed as inhibition of IL-1beta-induced IL-8 production after overnight incubation by ELISA relative to Dexamethasone; format: functional
Procedure, shortened: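 Whole blood from two donors per experiment was collected into ACD-A. Compounds were added and the blood was incubated about 20 h at 37 °C under 5% CO2. Blood was then stimulated for 5 h with LPS (final 100 ng/mL, for TNFα) or IL-1β (final 10 ng/mL, for IL-8). Plasma TNFα or IL-8 was measured by ELISA. Efficacy was expressed as % of dexamethasone, and values are means of at least two experiments.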

SAOS-2 = assay: Induction of alkaline phosphatase expression in human Saos2 cells after 3 days by spectrophotometry; format: cell-based; settings: SAOS-2, 72 h
Rattus norvegicus [10] = assay: Antiinflammatory activity in Freund's complete adjuvant-induced Lewis rat arthritis model assessed as reduction in paw swelling at 50 mg/kg/day, po qd for 21 days; format: functional, organism-based; procedure, shortened: as §1

Compound | Activity (Rattus norvegicus [1]) | concentration at 6 h [2] | Cmax [3] | Ki (Androgen receptor) | AUC [4] | permeability [5] | level, % of control at 30 mg/kg (Rattus norvegicus [6]) | EC50 (Blood [7]) | Cmax [8] | Imax (Blood [9]) | Emax (SAOS-2) | Activity (Rattus norvegicus [10])
CCN(C)C(=O)c1ccc(-c2ccc3c(n2)Oc2ccccc2[C@@H]3C(C)(C)C(=O)Nc2nncs2)cc1F | Active | 1110 nM | 3080 ng/mL | > 5000 nM | 904 ng·h/mL | permeable | 54% | 215 nM | 351 ng/mL | 88% | 24% | –
CN(C)C(=O)c1ccc(-c2ccc3c(n2)Oc2ccccc2[C@H]3C(C)(C)C(=O)Nc2nncs2)cc1F | – | 788 nM | 3210 ng/mL | > 5000 nM | 673 ng·h/mL | permeable | 42% | 189 nM | 285 ng/mL | 70% | 13% | Active
